How the values were obtained:
[1] = system: Liver; assay: Drug level in human liver S9 fraction treated with Rp,Sp-dinucleotide-2 at 10 uM by HPLC analysis; type: ADME, subcellular; conditions: s9, 10 µM
Procedure, shortened: (§1)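 Pooled human liver S9 (1 mg/ml), alamethicin-treated (10 μg/ml, 15 min on ice), with NADPH 1.3 mM, UDP-GlcUA 5 mM in 1× PBS; substrate 10 μM final. Incubated 37°C shaking; sampled 1, 4, 6 h, acetonitrile quench, centrifuged, supernatant lyophilised, reconstituted in water; HPLC (C18, 25°C, 5–50% acetonitrile in 0.1 M NH4OAc over 45 min) and LC/MS.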

[2] = system: Liver; assay: Drug level in human liver S9 fraction treated with Rp,Sp-dinucleotide-2 at 10 uM by LC/MS analysis; type: ADME, subcellular; conditions: s9, 10 µM; procedure, shortened: as §1
[3] = Half life of the compound in simulated gastric fluid by HPLC analysis; type: ADME
Procedure, shortened: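 Stock of 2 mg/100 µl in DMSO; 10 µl added to 200 µl simulated gastric fluid (NaCl, porcine pepsin, HCl, pH 1.2) or simulated intestinal fluid (KH2PO4, NaOH, pancreatin, pH 6.8), 37°C. Aliquots at 15 min, 30 min, 1 h, 3 h were quenched with acetonitrile (SGF neutralised to pH 7.0), centrifuged, lyophilised, reconstituted in water, analysed by C18 HPLC.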

[4] = Stability of the compound in simulated intestinal fluid by HPLC analysis; type: ADME; conditions: simulated gi fluid
Procedure, shortened: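 Simulated intestinal fluid: KH2PO4 6.8 g/l with NaOH, pancreatin 10 g/l, pH 6.8. DMSO stock (2 mg/100 μl), 10 μl added to 200 μl SIF, 37°C; aliquots at 15 min, 30 min, 1 h, 3 h quenched with acetonitrile, centrifuged, supernatant lyophilised, reconstituted in water, analysed by C18 HPLC.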

[5] = system: Liver microsome; assay: Drug level in human liver microsomes treated with Rp,Sp-dinulceotide-2 at 10 uM incubated up to 8 hrs by HPLC analysis; type: ADME
Procedure, shortened: (§2)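 Liver microsomes 1 mg/ml pretreated with alamethicin 10 μg/ml on ice 15 min; NADPH 1.3 mM and UDP-GlcUA 5 mM added in 1× PBS, substrate 10 μM final. Shaking bath at 37°C; aliquots at 1, 4, 6, 8 h quenched with acetonitrile, centrifuged, supernatant lyophilised and redissolved in water; analysed by C18 HPLC (5–50% acetonitrile/0.1 M NH4OAc gradient) and LC/MS.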

[6] = system: Liver microsome; assay: Drug level in human liver microsomes treated with Rp,Sp-dinulceotide-2 at 10 uM incubated up to 8 hrs by LC/MS analysis; type: ADME; procedure, shortened: as §2
[7] = (§3) Drug metabolism in human liver S9 fraction assessed as Rp,Sp-dinucleotide-1 (O-((2R,3S,5R)-5-(6-amino-9H-purin-9-yl)-3-hydroxytetrahydrofuran-2-yl)methyl O-(2R,3R,4R,5R)-5-(2,4-dioxo-3,4-dihydropyrimidin-1(2H)-yl)-2-(hydroxymethyl)-4-methoxytetrahydrofuran-3-yl S-hydrogen phosphorothioate) metabolite formation at 10 uM by HPLC analysis; type: ADME, subcellular; conditions: s9, 10 µM
Procedure, shortened: (§4)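 Pooled human liver S9 (1 mg/ml) pretreated 15 min on ice with alamethicin (10 µg/ml). Incubated with prodrug (10 µM), NADPH 1.3 mM, UDP-GlcUA 5 mM, S-adenosylmethionine 0.1 mM, PAPS 0.1 mM and acetyl-CoA 1 mM in PBS at 37°C with shaking. Sampled at 1, 4 and 6 h, acetonitrile-quenched, then analysed by HPLC and LC/MS.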

[8] = as §3, with “LC/MS” for “HPLC”; type: ADME, subcellular; conditions: s9, 10 µM; procedure, shortened: as §4
[9] = system: Liver microsome; assay: as §3, with “microsomes” for “S9 fraction”, “uM incubated up to 8 hrs” for “uM”; type: ADME
Procedure, shortened: (§5)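 Microsomes (1 mg/ml) pretreated 15 min on ice with alamethicin (10 µg/ml). Incubated with prodrug (10 µM final), NADPH 1.3 mM and UDP-GlcUA 5 mM in PBS at 37°C with shaking. Sampled at 1, 4, 6 and 8 h and quenched with acetonitrile. Supernatant lyophilised, reconstituted in water, analysed by C18 HPLC and by LC/MS.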

[10] = system: Liver microsome; assay: as §3, with “microsomes” for “S9 fraction”, “uM incubated up to 8 hrs” for “uM”, “LC/MS” for “HPLC”; type: ADME; procedure, shortened: as §5
[11] = Time for almost complete conversion of the compound to 1 in simulated intestinal fluid by HPLC analysis

Row | Drug metabolism [1] | Drug metabolism [2] | Stability [4] | Drug metabolism [5] | Drug metabolism [6] | SMILES | half-life [3] | Drug metabolism [7] | Drug metabolism [8] | Drug metabolism [9] | Drug metabolism [10] | time for complete conversion [11]
1 | metabolite_detected | metabolite_detected | Stable | metabolite_detected | metabolite_detected | CO[C@@H]1[C@H](OP(=O)(S)OC[C@H]2O[C@@H](n3cnc4c(N)ncnc43)C[C@@H]2O)[C@@H](CO)O[C@H]1n1ccc(=O)[nH]c1=O (some centres not stated) [INARIGIVIR] | < 15 min |  |  |  |  | 
2 |  |  |  |  |  | CO[C@@H]1[C@H](OP(=O)(OC[C@H]2O[C@@H](n3cnc4c(N)ncnc43)C[C@@H]2O)SCOC(=O)OC(C)C)[C@@H](CO)O[C@H]1n1ccc(=O)[nH]c1=O (some centres not stated) [INARIGIVIR SOPROXIL] | > 180 min | metabolite_detected | metabolite_detected | metabolite_detected | metabolite_detected | 180 min

Reference: ChEMBL document CHEMBL3526154, “Metabolism, pharmacokinetics, tissue distribution, and stability studies of the prodrug analog of an anti-hepatitis B virus dinucleoside phosphorothioate” (Drug Metab Dispos, 2012)
